What was measured:
[1] = Drug concentration in female albino rat uveal tract assessed as radioactivity per gram of tissue at 20 mg/kg administered as single dose via gastric gavage measured after 3 hrs by autoradiographic analysis; assay type: ADME, organism-based; set-up: dose 20 mg/kg, dosed compound name [14C]Sunitinib; settings: in vivo, po
Rattus norvegicus [2] = test: Apparent terminal half life as total radioactivity in male Sprague-Dawley rat plasma at 15 mg/kg, po administered as single dose by LC/MS/MS analysis; assay type: ADME, organism-based; set-up: dose 15 mg/kg, dosed compound name [14C]Sunitinib, route oral; settings: in vivo
In short: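 Single dose of [14C]sunitinib L-malate as free base, 50 µCi/kg. IV dose was 5 mg/kg by tail vein in 5 females. Oral dose was 15 mg/kg by gavage in 3 females and 3 males. Total radioactivity was by scintillation counting. […] Cmax was read from raw data, t½ by log-linear regression, AUC by linear trapezoidal rule.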

[3] = Drug concentration in male albino rat uveal tract assessed as radioactivity per gram of tissue at 20 mg/kg administered as single dose via gastric gavage measured after 6 hrs by autoradiographic analysis; assay type: ADME, organism-based; set-up: dose 20 mg/kg, dosed compound name [14C]Sunitinib; settings: in vivo, po
Spinal cord = test: Drug concentration in male albino rat spinal cord assessed as radioactivity per gram of tissue at 20 mg/kg administered as single dose via gastric gavage measured after 6 hrs by autoradiographic analysis; assay type: ADME, organism-based; set-up: dose 20 mg/kg, dosed compound name [14C]Sunitinib; settings: in vivo, po
Small intestine = test: Drug concentration in female albino rat small intestine assessed as radioactivity per gram of tissue at 20 mg/kg administered as single dose via gastric gavage measured after 6 hrs by autoradiographic analysis; assay type: ADME, organism-based; set-up: dose 20 mg/kg, dosed compound name [14C]Sunitinib; settings: in vivo, po
Adrenal [4] = test: Drug concentration in female albino rat adrenal assessed as radioactivity per gram of tissue at 20 mg/kg administered as single dose via gastric gavage measured after 6 hrs by autoradiographic analysis; assay type: ADME, organism-based; set-up: dose 20 mg/kg, dosed compound name [14C]Sunitinib; settings: in vivo, po
In short: (§1)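 Sprague Dawley (albino) rats, ca 7-8 weeks old, received a single gastric-gavage dose of [14C]sunitinib L-malate at 20 mg/kg (15 mg freebase/kg, 100 µCi/kg). One animal per sex killed by CO2 at 3, 6, 24, 72 and 168 h, then frozen in CO2/hexane. 30 µm sagittal sections were cut and freeze-dried. Radioactivity per gram quantified by whole-body autoradiography using regression against standards. LOQ 0.04–0.06 µg freebase equiv/g.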

[5] = Drug concentration in female albino rat preputial gland assessed as radioactivity per gram of tissue at 20 mg/kg administered as single dose via gastric gavage measured after 6 hrs by autoradiographic analysis; assay type: ADME, organism-based; set-up: dose 20 mg/kg, dosed compound name [14C]Sunitinib; settings: in vivo, po
In short: (§2)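 Sprague Dawley albino rats, ca 7-8 weeks old, dosed once by gastric gavage with [14C]sunitinib L-malate (15 mg freebase/kg, 100 µCi/kg). One male and one female killed by CO2 at 3, 6, 24, 72 and 168 h. Carcasses frozen in solid CO2/hexane, embedded and cut into 30 µm sagittal sections, then freeze-dried. Radioactivity quantified by whole-body autoradiography against standards by regression, background subtracted.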

[6] = Drug concentration in female albino rat uterus assessed as radioactivity per gram of tissue at 20 mg/kg administered as single dose via gastric gavage measured after 24 hrs by autoradiographic analysis; assay type: ADME, organism-based; set-up: dose 20 mg/kg, dosed compound name [14C]Sunitinib; settings: in vivo, po
Pancreas = test: Drug concentration in male albino rat pancreas assessed as radioactivity per gram of tissue at 20 mg/kg administered as single dose via gastric gavage measured after 6 hrs by autoradiographic analysis; assay type: ADME, organism-based; set-up: dose 20 mg/kg, dosed compound name [14C]Sunitinib; settings: in vivo, po
[7] = Drug concentration in male albino rat bone marrow assessed as radioactivity per gram of tissue at 20 mg/kg administered as single dose via gastric gavage measured after 3 hrs by autoradiographic analysis; assay type: ADME, organism-based; set-up: dose 20 mg/kg, dosed compound name [14C]Sunitinib; settings: in vivo, po
[8] = Drug concentration in male albino rat skeletal muscle assessed as radioactivity per gram of tissue at 20 mg/kg administered as single dose via gastric gavage measured after 24 hrs by autoradiographic analysis; assay type: ADME, organism-based; set-up: dose 20 mg/kg, dosed compound name [14C]Sunitinib; settings: in vivo, po
Adrenal [9] = test: Drug concentration in female Lister Hooded pigmented rat adrenal assessed as radioactivity per gram of tissue at 20 mg/kg administered as single dose via gastric gavage measured after 168 hrs by autoradiographic analysis; assay type: ADME, organism-based; set-up: dose 20 mg/kg, dosed compound name [14C]Sunitinib; settings: in vivo, po
In short: (§3)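 Pigmented Lister Hooded rats, 7-8 weeks old, received [14C]sunitinib L-malate by gavage at 20 mg/kg (15 mg freebase/kg, 100 µCi/kg). One rat per sex was killed by CO2 at each of 24, 72, 168 and 336 h. Carcasses were frozen in solid CO2/hexane and cut into 30 µm sagittal sections, then freeze-dried. Tissue radioactivity was quantified by whole-body autoradiography calibrated against standards by regression (LOQ 0.04–0.06 µg eq/g).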

Stomach = test: Drug concentration in male Lister Hooded pigmented rat stomach assessed as radioactivity per gram of tissue at 20 mg/kg administered as single dose via gastric gavage measured after 168 hrs by autoradiographic analysis; assay type: ADME, organism-based; set-up: dose 20 mg/kg, dosed compound name [14C]Sunitinib; settings: in vivo, po
Zone of skin = test: Drug concentration in female Lister Hooded pigmented rat abdomen skin assessed as radioactivity per gram of tissue at 20 mg/kg administered as single dose via gastric gavage measured after 72 hrs by autoradiographic analysis; assay type: ADME, organism-based; set-up: dose 20 mg/kg, dosed compound name [14C]Sunitinib; settings: in vivo, po; in short: as §3
[10] = Drug recovery in urine of female Sprague-Dawley rat at 15 mg/kg, po administered as single dose during 0 to 72 hrs by liquid scintillation counting; assay type: ADME, organism-based; set-up: dose 15 mg/kg, dosed compound name [14C]Sunitinib, route oral; settings: in vivo
Spleen [11] = test: Drug concentration in female Lister Hooded pigmented rat spleen assessed as radioactivity per gram of tissue at 20 mg/kg administered as single dose via gastric gavage measured after 72 hrs by autoradiographic analysis; assay type: ADME, organism-based; set-up: dose 20 mg/kg, dosed compound name [14C]Sunitinib; settings: in vivo, po
In short: (§4)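 Lister Hooded (pigmented) rats, ca 7-8 weeks old, acclimated 7 days, given [14C]sunitinib L-malate by gastric gavage at 20 mg/kg (15 mg freebase/kg, 100 µCi/kg). One male and one female killed by CO2 at 24, 72, 168 and 336 h. Carcasses frozen in solid CO2/hexane and embedded in frozen cellulose. 30 µm sagittal cryosections were freeze-dried. Tissue radioactivity measured by quantitative whole-body autoradiography against calibration standards, with background subtracted.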

[12] = Drug concentration in female albino rat bladder assessed as radioactivity per gram of tissue at 20 mg/kg administered as single dose via gastric gavage measured after 6 hrs by autoradiographic analysis; assay type: ADME, organism-based, Urinary bladder; set-up: dose 20 mg/kg, dosed compound name [14C]Sunitinib; settings: in vivo, po; in short: as §1
Adrenal [13] = test: Drug concentration in female Lister Hooded pigmented rat adrenal assessed as radioactivity per gram of tissue at 20 mg/kg administered as single dose via gastric gavage measured after 24 hrs by autoradiographic analysis; assay type: ADME, organism-based; set-up: dose 20 mg/kg, dosed compound name [14C]Sunitinib; settings: in vivo, po; in short: as §3
Spleen [14] = test: Drug concentration in female albino rat spleen assessed as radioactivity per gram of tissue at 20 mg/kg administered as single dose via gastric gavage measured after 72 hrs by autoradiographic analysis; assay type: ADME, organism-based; set-up: dose 20 mg/kg, dosed compound name [14C]Sunitinib; settings: in vivo, po
[15] = Drug concentration in male albino rat brown fat assessed as radioactivity per gram of tissue at 20 mg/kg administered as single dose via gastric gavage measured after 3 hrs by autoradiographic analysis; assay type: ADME, organism-based, Brown adipose tissue; set-up: dose 20 mg/kg, dosed compound name [14C]Sunitinib; settings: in vivo, po
[16] = Drug concentration in male albino rat bladder assessed as radioactivity per gram of tissue at 20 mg/kg administered as single dose via gastric gavage measured after 3 hrs by autoradiographic analysis; assay type: ADME, organism-based, Urinary bladder; set-up: dose 20 mg/kg, dosed compound name [14C]Sunitinib; settings: in vivo, po
Kidney = test: Drug concentration in female albino rat kidney assessed as radioactivity per gram of tissue at 20 mg/kg administered as single dose via gastric gavage measured after 168 hrs by autoradiographic analysis; assay type: ADME, organism-based; set-up: dose 20 mg/kg, dosed compound name [14C]Sunitinib; settings: in vivo, po; in short: as §2
Liver = test: Drug concentration in male Lister Hooded pigmented rat liver assessed as radioactivity per gram of tissue at 20 mg/kg administered as single dose via gastric gavage measured after 168 hrs by autoradiographic analysis; assay type: ADME, organism-based; set-up: dose 20 mg/kg, dosed compound name [14C]Sunitinib; settings: in vivo, po
Adrenal [17] = test: Drug concentration in female Lister Hooded pigmented rat adrenal assessed as radioactivity per gram of tissue at 20 mg/kg administered as single dose via gastric gavage measured after 72 hrs by autoradiographic analysis; assay type: ADME, organism-based; set-up: dose 20 mg/kg, dosed compound name [14C]Sunitinib; settings: in vivo, po; in short: as §4
[18] = Drug concentration in male Lister Hooded pigmented rat bladder assessed as radioactivity per gram of tissue at 20 mg/kg administered as single dose via gastric gavage measured after 168 hrs by autoradiographic analysis; assay type: ADME, organism-based, Urinary bladder; set-up: dose 20 mg/kg, dosed compound name [14C]Sunitinib; settings: in vivo, po
Rattus norvegicus [19] = test: Total drug recovery in female Sprague-Dawley rat at 15 mg/kg, po administered as single dose during 0 to 72 hrs by liquid scintillation counting; assay type: ADME, organism-based; set-up: dose 15 mg/kg, dosed compound name [14C]Sunitinib, route oral; settings: in vivo

Question: Which results are given for `CCN(CC)CCNC(=O)c1c(C)[nH]c(/[14CH]=C2\C(=O)Nc3ccc(F)cc32)c1C.O=C(O)C[C@H](O)C(=O)O`?
Answer: Radiolabel recovery [1]: 5.07 ugequiv; t1/2 lambda z (Rattus norvegicus [2]): 9 h; Radiolabel recovery [3]: 5.08 ugequiv; Radiolabel recovery (Spinal cord): 0.29 ugequiv; Radiolabel recovery (Small intestine): 10.28 ugequiv; Radiolabel recovery (Adrenal [4]): 26.74 ugequiv; Radiolabel recovery [5]: 14.48 ugequiv; Radiolabel recovery [6]: 0.96 ugequiv; Radiolabel recovery (Pancreas): 9.18 ugequiv; Radiolabel recovery [7]: 7.55 ugequiv; Radiolabel recovery [8]: 0.16 ugequiv; Radiolabel recovery (Adrenal [9]): 0.35 ugequiv; Radiolabel recovery (Stomach): 0.06 ugequiv; Radiolabel recovery (Zone of skin): 0.26 ugequiv; Radiolabel recovery [10]: 9.3%; Radiolabel recovery (Spleen [11]): 0.23 ugequiv; Radiolabel recovery [12]: 6.2 ugequiv; Radiolabel recovery (Adrenal [13]): 3.59 ugequiv; Radiolabel recovery (Spleen [14]): 0.27 ugequiv; Radiolabel recovery [15]: 8.47 ugequiv; Radiolabel recovery [16]: 3.22 ugequiv; Radiolabel recovery (Kidney): 0.09 ugequiv; Radiolabel recovery (Liver): 0.06 ugequiv; Radiolabel recovery (Adrenal [17]): 1.57 ugequiv; Radiolabel recovery [18]: 0.06 ugequiv; Radiolabel recovery (Rattus norvegicus [19]): 82.5%

Reference: ChEMBL document CHEMBL3525900, “Pharmacokinetics, distribution, and metabolism of [14C]sunitinib in rats, monkeys, and humans” (Drug Metab Dispos, 2012)
